Results on 3 molecules are retold here after ChEMBL document CHEMBL4118021, “Studies of TAK1-centered polypharmacology with novel covalent TAK1 inhibitors” (Bioorg Med Chem, 2017).

SMILES strings stand for the structures. Calls of active or inactive are those of the source. The rule behind the calls is not given here.

Assay [1] deals with T1, Mitogen-activated protein kinase kinase kinase 7 (Homo sapiens) (UniProt O43318).
T1 sequence (whole entry): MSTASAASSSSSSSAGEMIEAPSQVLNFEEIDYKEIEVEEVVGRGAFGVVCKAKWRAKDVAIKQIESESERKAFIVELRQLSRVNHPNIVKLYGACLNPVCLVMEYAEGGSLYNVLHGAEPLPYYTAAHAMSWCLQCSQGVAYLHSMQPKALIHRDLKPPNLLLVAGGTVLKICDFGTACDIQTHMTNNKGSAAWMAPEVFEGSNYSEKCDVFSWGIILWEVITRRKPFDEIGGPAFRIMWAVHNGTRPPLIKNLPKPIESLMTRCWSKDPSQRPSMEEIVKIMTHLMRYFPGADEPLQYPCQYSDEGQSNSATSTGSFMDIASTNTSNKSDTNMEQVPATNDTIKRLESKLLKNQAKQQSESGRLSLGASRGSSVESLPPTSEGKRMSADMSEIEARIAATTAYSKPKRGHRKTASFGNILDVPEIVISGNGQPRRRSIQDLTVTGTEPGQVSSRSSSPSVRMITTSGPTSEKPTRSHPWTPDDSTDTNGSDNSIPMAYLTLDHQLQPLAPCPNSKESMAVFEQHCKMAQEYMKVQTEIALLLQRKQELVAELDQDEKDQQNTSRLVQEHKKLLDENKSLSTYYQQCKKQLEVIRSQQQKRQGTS
Put plainly: Inhibition of TAK1 in RA patient-derived synovial fibroblasts assessed as inhibition of TNFalpha-induced cytokine secretion at 3 uM preincubated for 3 hrs followed by TNFalpha stimulation measured after 18 hrs by sandwich immunoassay. The method in brief: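 Primary RA synovial fibroblasts (donor RA2159) seeded 1000 cells/well and grown ~24 h at 37 °C, 5% CO2. Starved overnight in basal medium, then ~4 h in basal medium with 0.1% BSA. Two adjacent wells pooled per replicate, in biological duplicate. Supernatants diluted 1:3 and run on Luminex 27-plex/21-plex sandwich immunoassays for 48 analytes, with spiked-ligand and mock-supernatant background controls.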

The target in assay [2] is Cyclin-dependent kinase 20 / CCRK (Homo sapiens) (UniProt Q8IZL9). Nature of the assay: Inhibition of CCRK in human SKCO1 cells at 1 uM after 4 hrs using biotin labeled DLKPANLLISASGQLK probe by mass-spectrometric analysis relative to control.
Sequence of Cyclin-dependent kinase 20 / CCRK (Homo sapiens) (Q8IZL9 whole entry, looked up, the tested form may be a part): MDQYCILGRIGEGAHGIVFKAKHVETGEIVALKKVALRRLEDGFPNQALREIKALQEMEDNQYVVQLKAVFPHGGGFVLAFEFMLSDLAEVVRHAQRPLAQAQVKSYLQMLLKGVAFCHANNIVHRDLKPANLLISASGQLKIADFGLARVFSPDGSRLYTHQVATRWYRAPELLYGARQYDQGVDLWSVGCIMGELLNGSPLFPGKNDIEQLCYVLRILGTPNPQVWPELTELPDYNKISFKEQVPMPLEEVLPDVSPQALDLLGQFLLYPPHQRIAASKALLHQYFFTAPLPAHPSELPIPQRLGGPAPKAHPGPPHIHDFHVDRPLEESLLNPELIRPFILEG
The target of assay [3] is Platelet-derived growth factor receptor alpha (Homo sapiens) (UniProt P16234). Put plainly: Inhibition of human PDGFRA (575 to 1002 residues) expressed in mammalian expression system assessed as enzyme activity at 10 uM by KINOMEScan assay relative to control. Further details: scale not given: the % may be the effect or the level left. The method in brief: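 In vitro ATP-site competition binding assay across a panel of 456 kinases, with compound tested at 1 and 10 μM.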
Sequence of Platelet-derived growth factor receptor alpha (Homo sapiens) (P16234 whole entry, the tested form may be a part): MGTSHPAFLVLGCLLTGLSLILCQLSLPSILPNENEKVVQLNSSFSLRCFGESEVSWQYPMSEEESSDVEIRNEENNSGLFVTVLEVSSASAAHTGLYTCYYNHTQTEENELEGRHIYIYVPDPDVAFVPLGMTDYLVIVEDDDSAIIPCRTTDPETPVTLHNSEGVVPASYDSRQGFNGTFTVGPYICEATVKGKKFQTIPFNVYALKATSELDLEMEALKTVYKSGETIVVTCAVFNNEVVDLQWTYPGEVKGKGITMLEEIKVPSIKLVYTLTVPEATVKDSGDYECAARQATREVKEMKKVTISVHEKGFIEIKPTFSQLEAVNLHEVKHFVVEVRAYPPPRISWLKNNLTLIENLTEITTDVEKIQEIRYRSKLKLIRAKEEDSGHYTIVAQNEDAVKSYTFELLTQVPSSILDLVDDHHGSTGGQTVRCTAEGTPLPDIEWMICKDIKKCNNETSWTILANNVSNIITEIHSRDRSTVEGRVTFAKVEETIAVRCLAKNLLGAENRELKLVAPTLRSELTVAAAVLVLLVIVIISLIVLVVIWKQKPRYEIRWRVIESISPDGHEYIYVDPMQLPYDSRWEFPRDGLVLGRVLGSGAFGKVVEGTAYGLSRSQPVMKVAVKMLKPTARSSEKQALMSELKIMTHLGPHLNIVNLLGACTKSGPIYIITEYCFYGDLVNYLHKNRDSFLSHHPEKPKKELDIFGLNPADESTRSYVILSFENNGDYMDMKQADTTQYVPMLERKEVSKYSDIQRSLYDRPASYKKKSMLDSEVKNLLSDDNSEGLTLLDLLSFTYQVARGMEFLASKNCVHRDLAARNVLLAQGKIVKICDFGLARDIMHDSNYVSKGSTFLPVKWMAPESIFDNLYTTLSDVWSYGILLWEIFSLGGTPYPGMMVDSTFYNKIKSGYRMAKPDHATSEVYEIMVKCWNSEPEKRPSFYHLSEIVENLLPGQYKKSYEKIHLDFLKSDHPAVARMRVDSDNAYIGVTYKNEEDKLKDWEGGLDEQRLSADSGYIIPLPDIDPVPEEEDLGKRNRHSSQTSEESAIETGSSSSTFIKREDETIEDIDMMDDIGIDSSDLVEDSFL

In assay [4] the target is Protein CIP2A (Homo sapiens) (UniProt Q8TCG1). Nature of the assay: Binding affinity to KIAA1524 in human NCI-H23 cells at 1 uM by mass spectrometry based pull down assay. Format: cell-based.
In assay [5] the target is Calmodulin-2 (Homo sapiens) (UniProt P0DP24). Nature of the assay: Binding affinity to CALM2 in human NCI-H23 cells at 1 uM by mass spectrometry based pull down assay. In kind it is cell-based.
Assay [6] has as its target Cancer-related nucleoside-triphosphatase (Homo sapiens) (UniProt Q9BSD7). Put plainly: Binding affinity to NTPCR in human NCI-H23 cells at 1 uM by mass spectrometry based pull down assay. Format: cell-based.
In assay [7] the target is Kinesin-1 heavy chain (Homo sapiens) (UniProt P33176). Put plainly: Binding affinity to KIF5B in human NCI-H23 cells at 1 uM by mass spectrometry based pull down assay. Format: cell-based.
Sequence of Kinesin-1 heavy chain (Homo sapiens) (P33176 whole entry): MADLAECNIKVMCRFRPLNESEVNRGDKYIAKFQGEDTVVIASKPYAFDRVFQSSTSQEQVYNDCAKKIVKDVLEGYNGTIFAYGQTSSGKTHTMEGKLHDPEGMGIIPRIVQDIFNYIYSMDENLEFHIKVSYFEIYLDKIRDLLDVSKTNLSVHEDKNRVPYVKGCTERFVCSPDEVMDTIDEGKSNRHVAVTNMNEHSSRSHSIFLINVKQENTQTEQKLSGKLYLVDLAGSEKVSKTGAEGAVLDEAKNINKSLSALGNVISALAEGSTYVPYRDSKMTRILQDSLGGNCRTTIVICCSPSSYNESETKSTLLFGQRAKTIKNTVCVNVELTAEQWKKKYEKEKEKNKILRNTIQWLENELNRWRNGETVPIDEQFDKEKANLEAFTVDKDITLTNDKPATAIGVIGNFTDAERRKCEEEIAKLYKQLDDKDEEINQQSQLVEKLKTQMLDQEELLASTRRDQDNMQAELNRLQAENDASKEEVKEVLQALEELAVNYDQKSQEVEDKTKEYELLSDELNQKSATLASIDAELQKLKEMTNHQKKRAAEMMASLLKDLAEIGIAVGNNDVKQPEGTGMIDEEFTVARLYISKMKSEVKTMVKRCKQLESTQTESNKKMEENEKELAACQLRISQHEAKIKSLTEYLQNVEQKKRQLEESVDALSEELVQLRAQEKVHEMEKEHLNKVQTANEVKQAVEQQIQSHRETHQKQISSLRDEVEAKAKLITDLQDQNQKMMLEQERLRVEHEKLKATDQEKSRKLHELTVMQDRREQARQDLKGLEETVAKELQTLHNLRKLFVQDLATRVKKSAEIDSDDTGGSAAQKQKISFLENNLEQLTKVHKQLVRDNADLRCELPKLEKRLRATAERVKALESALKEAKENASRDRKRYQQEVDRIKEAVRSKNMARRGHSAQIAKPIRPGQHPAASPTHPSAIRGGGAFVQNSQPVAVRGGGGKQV
The target in assay [8] is Inter-alpha-trypsin inhibitor heavy chain H2 (Homo sapiens) (UniProt P19823). Put plainly: Binding affinity to ITIH2 in human NCI-H23 cells at 1 uM by mass spectrometry based pull down assay. In kind it is cell-based.
Sequence of Inter-alpha-trypsin inhibitor heavy chain H2 (Homo sapiens) (P19823 whole entry): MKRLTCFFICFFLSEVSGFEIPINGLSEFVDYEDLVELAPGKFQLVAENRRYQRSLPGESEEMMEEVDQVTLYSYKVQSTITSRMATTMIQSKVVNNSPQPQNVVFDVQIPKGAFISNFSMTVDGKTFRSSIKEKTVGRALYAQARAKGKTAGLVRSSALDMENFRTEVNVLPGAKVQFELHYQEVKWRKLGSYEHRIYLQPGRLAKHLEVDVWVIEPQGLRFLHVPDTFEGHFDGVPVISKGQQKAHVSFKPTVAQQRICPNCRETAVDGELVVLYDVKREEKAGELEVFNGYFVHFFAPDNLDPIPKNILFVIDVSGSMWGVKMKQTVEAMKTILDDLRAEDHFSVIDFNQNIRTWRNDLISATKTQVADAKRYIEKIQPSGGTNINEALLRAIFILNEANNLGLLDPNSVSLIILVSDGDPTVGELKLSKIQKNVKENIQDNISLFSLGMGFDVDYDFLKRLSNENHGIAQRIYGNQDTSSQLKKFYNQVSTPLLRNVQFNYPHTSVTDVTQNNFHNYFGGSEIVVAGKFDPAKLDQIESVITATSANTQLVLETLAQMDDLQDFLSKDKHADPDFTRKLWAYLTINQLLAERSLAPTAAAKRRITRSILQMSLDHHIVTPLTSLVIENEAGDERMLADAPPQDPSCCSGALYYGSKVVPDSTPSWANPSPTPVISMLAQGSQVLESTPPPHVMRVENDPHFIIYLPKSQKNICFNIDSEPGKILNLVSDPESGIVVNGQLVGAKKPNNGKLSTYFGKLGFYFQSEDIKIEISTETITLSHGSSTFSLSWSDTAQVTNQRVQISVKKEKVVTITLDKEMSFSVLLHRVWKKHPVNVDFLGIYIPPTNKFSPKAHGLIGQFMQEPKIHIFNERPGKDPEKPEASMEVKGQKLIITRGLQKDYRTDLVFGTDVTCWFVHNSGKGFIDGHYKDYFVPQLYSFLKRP
Assay [9] deals with HCLS1-associated protein X-1 (Homo sapiens) (UniProt O00165). Nature of the assay: Binding affinity to HAX1 in human NCI-H358 cells at 1 uM by mass spectrometry based pull down assay. In kind it is cell-based.
Sequence of HCLS1-associated protein X-1 (Homo sapiens) (O00165 whole entry): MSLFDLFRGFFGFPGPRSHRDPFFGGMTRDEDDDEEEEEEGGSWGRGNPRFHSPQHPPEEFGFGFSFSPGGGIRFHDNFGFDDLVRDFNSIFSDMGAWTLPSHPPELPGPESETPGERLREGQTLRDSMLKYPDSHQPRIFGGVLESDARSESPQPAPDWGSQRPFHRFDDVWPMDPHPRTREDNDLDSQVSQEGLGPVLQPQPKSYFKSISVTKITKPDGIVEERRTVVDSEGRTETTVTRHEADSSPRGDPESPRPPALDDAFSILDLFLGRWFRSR
The target in assay [10] is Serine/threonine-protein phosphatase PP1-alpha catalytic subunit (Homo sapiens) (UniProt P62136). Put plainly: Binding affinity to PPP1CA in human NCI-H23 cells at 1 uM by mass spectrometry based pull down assay. In kind it is cell-based.
Sequence of Serine/threonine-protein phosphatase PP1-alpha catalytic subunit (Homo sapiens) (P62136 whole entry): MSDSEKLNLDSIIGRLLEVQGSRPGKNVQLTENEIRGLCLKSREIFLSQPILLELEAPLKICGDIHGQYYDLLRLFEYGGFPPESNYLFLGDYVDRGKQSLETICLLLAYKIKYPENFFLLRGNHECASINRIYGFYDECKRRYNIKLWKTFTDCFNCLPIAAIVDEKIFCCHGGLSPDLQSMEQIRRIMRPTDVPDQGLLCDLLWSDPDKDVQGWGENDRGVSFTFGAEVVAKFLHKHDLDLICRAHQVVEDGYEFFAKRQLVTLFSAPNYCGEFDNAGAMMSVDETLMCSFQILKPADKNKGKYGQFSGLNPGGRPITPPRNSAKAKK
Assay [11] deals with Thioredoxin-related transmembrane protein 1 (Homo sapiens) (UniProt Q9H3N1). Put plainly: Binding affinity to TMX1 in human NCI-H23 cells at 1 uM by mass spectrometry based pull down assay. In kind it is cell-based.
Sequence of Thioredoxin-related transmembrane protein 1 (Homo sapiens) (Q9H3N1 whole entry): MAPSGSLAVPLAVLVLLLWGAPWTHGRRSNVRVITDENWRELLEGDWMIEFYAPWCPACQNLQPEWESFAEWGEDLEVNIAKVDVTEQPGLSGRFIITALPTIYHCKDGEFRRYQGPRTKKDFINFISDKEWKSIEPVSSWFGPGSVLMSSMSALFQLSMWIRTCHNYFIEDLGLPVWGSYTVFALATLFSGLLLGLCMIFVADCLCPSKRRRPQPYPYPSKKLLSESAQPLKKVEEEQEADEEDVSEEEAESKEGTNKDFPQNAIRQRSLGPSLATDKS
Assay [12] concerns the target T2, Serine/threonine-protein kinase 4 (Homo sapiens) (UniProt Q13043).
T2 sequence (whole entry): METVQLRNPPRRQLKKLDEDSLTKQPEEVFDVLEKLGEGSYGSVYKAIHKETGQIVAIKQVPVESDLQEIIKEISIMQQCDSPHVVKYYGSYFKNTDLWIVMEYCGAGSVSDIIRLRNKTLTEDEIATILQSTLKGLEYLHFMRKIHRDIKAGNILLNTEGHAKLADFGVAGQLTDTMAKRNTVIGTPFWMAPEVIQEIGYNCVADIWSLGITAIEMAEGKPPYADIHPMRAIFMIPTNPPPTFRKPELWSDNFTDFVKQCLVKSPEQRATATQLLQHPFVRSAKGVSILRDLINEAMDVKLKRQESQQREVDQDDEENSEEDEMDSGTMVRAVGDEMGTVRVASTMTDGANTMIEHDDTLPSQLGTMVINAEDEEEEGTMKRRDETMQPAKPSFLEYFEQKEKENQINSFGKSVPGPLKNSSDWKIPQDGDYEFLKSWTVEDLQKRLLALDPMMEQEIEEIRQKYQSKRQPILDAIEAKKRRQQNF
Put plainly: Binding affinity to STK4 in human NCI-H23 cells at 1 uM by mass spectrometry based pull down assay. Format: cell-based.

For assay [13], the target named is 80S Ribosome (Homo sapiens) (UniProt P08865+P42677+P62753+P15880+P23396+P61247+P62701+P22090+P46782+P62081+P62241+P46781+P46783+P62280+P25398+P62277+P62263+P62841+P62244+P62249+P08708+P62269+P39019+P60866+P63220+P62266+P62847+P62851+P62854+P62979+P62857+P62273+P62861+P39023+P36578+P46777+Q02878+P18124+P62424+P62917+P32969+P27635+P62906+P62913+P30050+P26373+P40429+P50914+P61313+P18621+Q07020+Q02543+P84098+P46778+P35268+P62829+P62750+P83731+P61254+P61353+P46776+P46779+P47914+P62888+P62899+P62910+P49207+P42766+P18077+Q9Y3U8+P83881+P61927+P61513+P63173+P62891+P62945+P05388+P05386). Put plainly: Binding affinity to RPS17 in human NCI-H23 cells at 1 uM by mass spectrometry based pull down assay. Format: cell-based.

Sequence of Cancer-related nucleoside-triphosphatase (Homo sapiens) (Q9BSD7 whole entry): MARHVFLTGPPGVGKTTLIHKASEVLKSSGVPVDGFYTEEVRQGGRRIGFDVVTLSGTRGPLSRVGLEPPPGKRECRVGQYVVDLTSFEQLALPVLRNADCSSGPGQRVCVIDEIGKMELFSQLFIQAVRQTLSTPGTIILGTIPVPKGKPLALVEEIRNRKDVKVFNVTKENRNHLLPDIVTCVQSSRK

In general, inhibition refers to the relative decrease from the control value, in per cent. Regarding `C=CC(=O)Nc1ccccc1Oc1nc(Nc2cnn(CCOC)c2)ncc1Cl`, in assay [1], the inhibition result was “Active”. Further, in assay [2], the inhibition is -9%.
In the case of `COc1cc(O)c2c(c1)/C=C/C[C@H](O)[C@H](O)C(=O)/C=C\C[C@H](C)OC2=O`, the Activity in assay [3] worked out at 1.4%.
In the case of `C=CC(=O)Nc1ccccc1Nc1nc(Nc2ccc(N3CCN(CCOCCOCCOCCNC(=O)CCCC[C@@H]4SC[C@@H]5NC(=O)N[C@@H]54)CC3)cc2)ncc1Cl`, the result in assay [4], in [5], in assay [6], in assay [7], in assay [8] and in assay [9] was Active. The outcome in assay [10], in assay [11], in assay [12] and in assay [13] was Active.
